Assay [1] relates to Staphylococcus aureus. Nature of the assay: Antibacterial activity against Staphylococcus aureus ATCC 25923 incubated for 24 hrs by microdilution method. In kind it is functional. The essentials: (§1)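 Modified microdilution in nutrient broth with exponentially growing bacteria per well: E. coli at 5 × 10^3, S. aureus at 3.5 × 10^4. Increasing compound concentrations were dissolved in DMSO and diluted in broth (final DMSO 0.1% v/v). Plates incubated 24 h at 37 °C.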
(In general: In broth dilution the organism is exposed to a series of concentrations in liquid medium.)

The subject of assay [2] is A549. Nature of the assay: Cytotoxicity against human A549 cells assessed as inhibition of cell growth incubated for 48 hrs by Hoechst assay. In kind it is functional, cell-based. The note with it: A549, 48 h. The procedure, abridged: (§2)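 Cells from ATCC, grown in MEM with Earle's salts, 10% fetal calf serum, vitamins, sodium pyruvate, nonessential amino acids and penicillin/streptomycin at 37 °C in humidified 5% CO2. 5 × 10^3 exponentially growing cells per well adhered for 16 h, then were exposed 48 h to increasing concentrations in medium (final DMSO 0.5% v/v). Hoechst staining read-out; IC50 is the concentration inhibiting growth by 50%.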

A short description of assay [3]: Cytotoxicity against human DLD1 cells assessed as inhibition of cell growth incubated for 48 hrs by Hoechst assay. In kind it is functional, cell-based. As to conditions: DLD-1, 48 h. The essentials:
as §2

Assay [4] is described as follows: Cytotoxicity against human WS1 cells assessed as inhibition of cell growth incubated for 48 hrs by Hoechst assay. The format is cell-based. As to conditions: WS1, 48 h. The procedure, abridged:
as §2

Assay [5] concerns Escherichia coli. The assay is described as follows: Antibacterial activity against Escherichia coli ATCC 25922 incubated for 24 hrs by microdilution method. In kind it is functional, organism-based. The procedure, abridged: as §1
The subject of assay [6] is Candida albicans. The assay is described as follows: Antifungal activity against Candida albicans incubated for 24 hrs by microdilution method. In kind it is functional, organism-based. The procedure, abridged: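 Yeast tested by modified microdilution at 2 × 10^3 C. albicans per well in Sabouraud dextrose. Compounds were dissolved in DMSO, diluted in Sabouraud dextrose and added at increasing concentrations (final DMSO 0.1% v/v). Plates incubated 24 h at 37 °C.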

The subject of assay [7] is A549. The assay is described as follows: Selectivity index, ratio of IC50 for human A549 cells to IC50 for human DLD1 cells. In kind it is functional.
Assay [8] relates to DLD-1. Nature of the assay: Selectivity index, ratio of IC50 for human WS1 cells to IC50 for human DLD1 cells. In kind it is functional.

Data on ten molecules can be found in ChEMBL document CHEMBL3593158, “Dirchromones: Cytotoxic Organic Sulfur Compounds Isolated from Dirca palustris” (J Nat Prod, 2015).

Converted amounts (≈) assume the structure as drawn. The source made the active and inactive calls. The rule behind the calls is not given here.

What is called MIC90 is an inhibitory concentration at the 90% level, which refers to growth in some studies and to a panel of isolates in others. A higher MIC90 goes with lower susceptibility. Broadly, the IC50 is the midpoint of a concentration-inhibition curve.

`COc1ccc2c(=O)cc(/C=C/[S+](C)[O-])oc2c1` (stereo not drawn) displayed an MIC90 in assay [1] (ATCC 25923, 24 h) of 8.3 µg/mL (≈ 31.4 µM). In addition, the IC50 stood at 10.5 µM in assay [2], 1.8 µM in assay [3] and 9 µM in assay [4]. Also, the result in assay [5] and in assay [6] was inactive. Besides, the values for the Ratio IC50 in assay [7] and in assay [8] were 5.8 and 5, respectively.

Take `COc1cc2oc(/C=C/[S+](C)[O-])cc(=O)c2cc1OC` (stereo not drawn): in assay [1] (ATCC 25923, 24 h), the MIC90 was 18.4 µg/mL (≈ 62.5 µM). Moreover, the figures for the IC50 in assay [2], in assay [3] and in assay [4] were greater than 10 µM, 4.2 µM and greater than 10 µM, respectively. The result in assay [5] and in assay [6] was inactive.

`COc1cc([C@@H]2c3cc4c(cc3[C@@H](O[C@@H]3O[C@@H]5CO[C@@H](C)O[C@H]5[C@H](O)[C@H]3O)[C@H]3COC(=O)[C@H]23)OCO4)cc(OC)c1O` [ETOPOSIDE]: the IC50 was 0.48 µM in assay [2], 3.3 µM in assay [3] and greater than 10 µM in assay [4].

`C[S+]([O-])/C=C/c1cc(=O)c2ccccc2o1` (stereo not drawn) came in with an MIC90 in assay [1] (ATCC 25923, 24 h) of 3.7 µg/mL (≈ 15.8 µM). Besides, the half-inhibitory concentration (IC50) came out at 10 µM in assay [2], 1 µM in assay [3] and 9 µM in assay [4]. For the same molecule, the result in assay [5] and in assay [6] was inactive. The Ratio IC50 was determined as 10 in assay [7] and 9 in assay [8].

In assay [1] (ATCC 25923, 24 h), `COc1ccc2c(=O)cc(/C=C/[S+](C)[O-])oc2c1O` (stereo not drawn) registered an MIC90 of 14 µg/mL (≈ 49.9 µM). Further, the IC50 in assay [2], in assay [3] and in assay [4] was greater than 10 µM in each case. In addition, the outcome in assay [5] and in assay [6] was inactive.

As to GENTAMICIN, the MIC90 in assay [1] came to 0.04 µg/mL.

As to `COc1cc2oc(/C=C/[S+](C)[O-])cc(=O)c2cc1O` (stereo not drawn), the MIC90 in assay [1] (ATCC 25923, 24 h) was determined as 14 µg/mL (≈ 49.9 µM). Also, the IC50 in assay [2], in assay [3] and in assay [4] was greater than 10 µM throughout. Further, the outcome in assay [5] and in assay [6] was inactive.

`C[S+]([O-])/C=C/c1cc(=O)c2cc(O)ccc2o1` (stereo not drawn) registered an MIC90 in assay [1] (ATCC 25923, 24 h) of 7.8 µg/mL (≈ 31.2 µM). The IC50 in assay [2], in assay [3] and in assay [4] was greater than 10 µM each time. The outcome in assay [5] and in assay [6] was inactive.

Consider `COc1ccc2c(=O)cc(/C=C/[S+](C)[O-])oc2c1OC` (stereo not drawn), for which, in assay [1] (ATCC 25923, 24 h), the MIC90 came out at 18.4 µg/mL (≈ 62.5 µM). Moreover, the values for the IC50 in assay [2], in assay [3] and in assay [4] were greater than 10 µM, 3.3 µM and greater than 10 µM, respectively. Also, the outcome in assay [5] and in assay [6] was inactive.

As to `COc1ccc2oc(/C=C/[S+](C)[O-])cc(=O)c2c1` (stereo not drawn), the MIC90 in assay [1] (ATCC 25923, 24 h) worked out at 4.1 µg/mL (≈ 15.5 µM). Moreover, the IC50 was found to be 9 µM in assay [2], 1.1 µM in assay [3] and 6 µM in assay [4]. Further, the result in assay [5] and in assay [6] was inactive. Moreover, the Ratio IC50 came to 8.2 in assay [7] and 5 in assay [8].
